Assay results from ChEMBL document CHEMBL1144548, “Dioxane and oxathiane nuclei: suitable substructures for muscarinic agonists” (Bioorg Med Chem, 2007).
Activity calls are given as the source filed them. The rule behind the calls is not given here.

Each compound was assayed on Muscarinic acetylcholine receptor M2 (Cavia porcellus) (assay: Intrinsic activity at muscarinic M2 receptor in guinea-pig stimulated left atria assessed as ratio of agonist activity to activity of arecaidine propargyl ester). Conditions: […].

Compound | Intrinsic activity
C[C@H]1CSC[C@@H](C[N+](C)(C)C)O1 (relative stereo) | 1
C[C@H]1OCC[C@@H](C[N+](C)(C)C)O1 | 1

What follows are compounds tested against T1, Muscarinic acetylcholine receptor M1 (Homo sapiens) (UniProt P11229) (assay: Antagonist activity at muscarinic M1 receptor in rabbit stimulated vas deferens at 10 uM). Conditions: Oryctolagus cuniculus, target entry is the homologue from another species.
T1 sequence (whole entry): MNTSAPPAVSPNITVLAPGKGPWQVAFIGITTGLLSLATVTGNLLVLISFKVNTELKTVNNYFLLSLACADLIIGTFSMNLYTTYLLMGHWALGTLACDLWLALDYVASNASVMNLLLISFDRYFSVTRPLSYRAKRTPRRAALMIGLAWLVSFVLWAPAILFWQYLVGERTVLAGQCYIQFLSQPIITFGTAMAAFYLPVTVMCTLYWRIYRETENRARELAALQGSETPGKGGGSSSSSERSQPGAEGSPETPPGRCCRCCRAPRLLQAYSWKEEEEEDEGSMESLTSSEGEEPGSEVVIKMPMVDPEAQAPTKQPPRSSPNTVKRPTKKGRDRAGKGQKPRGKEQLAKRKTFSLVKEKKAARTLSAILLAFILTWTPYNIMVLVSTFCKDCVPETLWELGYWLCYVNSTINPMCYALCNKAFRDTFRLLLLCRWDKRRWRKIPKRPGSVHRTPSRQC
Type: functional, tissue-based

Compound | pKb
C[C@@H]1COC[C@H](C[N+](C)(C)C)O1 | < 5
C[C@H]1OCC[C@@H](C[N+](C)(C)C)O1 | > 5
C[C@H]1CSC[C@H](C[N+](C)(C)C)O1 (relative stereo) | < 5

The compounds below were run against T1, Muscarinic acetylcholine receptor M1 (Homo sapiens) (assay: not given). Conditions: Oryctolagus cuniculus; Vas deferens.

Compound | pD2
CC1COCC(C[N+](C)(C)C)O1 (racemic; form 1) [listing 1 of 2 here] | 5.65
C[C@H]1COC[C@@H](C[N+](C)(C)C)O1 | 6.78
C[C@H]1COC[C@H](C[N+](C)(C)C)O1 | 5.08
C[C@H]1CSC[C@@H](C[N+](C)(C)C)O1 (relative stereo) | 4.46
CC1OC(C[N+](C)(C)C)CS1 (racemic) | 6.81

Each compound was assayed against T2, Muscarinic acetylcholine receptor M4 (Homo sapiens, UniProt P08173) (assay: Agonist activity at human muscarinic M4 receptor expressed in CHO cells). Conditions: not given.
T2 sequence (P08173 whole entry): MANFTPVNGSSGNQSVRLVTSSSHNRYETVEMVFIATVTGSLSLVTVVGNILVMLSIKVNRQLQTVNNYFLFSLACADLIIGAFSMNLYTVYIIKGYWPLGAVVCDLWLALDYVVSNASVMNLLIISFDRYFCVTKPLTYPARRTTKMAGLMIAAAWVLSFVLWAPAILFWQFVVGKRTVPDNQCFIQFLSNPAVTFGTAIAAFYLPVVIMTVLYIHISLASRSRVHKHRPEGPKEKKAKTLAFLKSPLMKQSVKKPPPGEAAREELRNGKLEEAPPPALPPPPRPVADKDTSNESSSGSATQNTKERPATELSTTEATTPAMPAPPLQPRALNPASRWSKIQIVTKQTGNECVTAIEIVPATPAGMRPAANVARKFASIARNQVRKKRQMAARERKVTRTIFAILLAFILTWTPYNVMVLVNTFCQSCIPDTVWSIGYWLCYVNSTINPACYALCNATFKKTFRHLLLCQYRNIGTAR
Type: functional, cell-based

Compound | EC50 [µM]
C[C@@H]1COC[C@H](C[N+](C)(C)C)O1 | 25.1
C[C@H]1COC[C@@H](C[N+](C)(C)C)O1 | 2.82
CC1COCC(C[N+](C)(C)C)O1 (racemic; form 1) [listing 2 of 2 here] | 2.51
CC1COCC(C[N+](C)(C)C)O1 (racemic; form 2) | 282

Each compound was assayed against T3, Muscarinic acetylcholine receptor M5 (Homo sapiens) (UniProt P08912) (assay: Agonist activity at human muscarinic M5 receptor expressed in CHO cells). Conditions: not given.
T3 sequence (whole entry): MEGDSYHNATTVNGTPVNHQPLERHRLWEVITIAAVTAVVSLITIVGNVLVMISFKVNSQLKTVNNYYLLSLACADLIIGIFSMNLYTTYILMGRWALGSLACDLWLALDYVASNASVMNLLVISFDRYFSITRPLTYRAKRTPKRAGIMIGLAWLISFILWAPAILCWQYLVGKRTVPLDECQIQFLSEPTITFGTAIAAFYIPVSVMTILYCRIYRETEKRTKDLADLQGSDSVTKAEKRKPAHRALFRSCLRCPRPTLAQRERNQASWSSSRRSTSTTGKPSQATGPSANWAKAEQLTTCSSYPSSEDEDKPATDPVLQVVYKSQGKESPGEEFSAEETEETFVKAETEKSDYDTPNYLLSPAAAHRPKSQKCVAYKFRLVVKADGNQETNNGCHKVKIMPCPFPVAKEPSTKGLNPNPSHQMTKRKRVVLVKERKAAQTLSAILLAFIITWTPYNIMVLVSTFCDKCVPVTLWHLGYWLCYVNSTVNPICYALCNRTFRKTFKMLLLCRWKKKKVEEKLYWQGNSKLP
Type: functional, cell-based

Compound | Activity
C[C@@H]1COC[C@H](C[N+](C)(C)C)O1 | inactive

Each compound was assayed on Muscarinic acetylcholine receptor M2 (Cavia porcellus) (assay: Agonist activity at muscarinic M2 receptor in guinea-pig stimulated left atria). Conditions: not given.

Compound | pD2
C[C@H]1CSC[C@@H](C[N+](C)(C)C)O1 (relative stereo) | 6.26
C[C@H]1OCC[C@@H](C[N+](C)(C)C)O1 | 5.24

The compounds below were run on Muscarinic acetylcholine receptor M4 (Cavia porcellus) (assay: Agonist muscarinic M4 receptor in guinea-pig lung strips). Conditions: not given.

Compound | pD2
C[C@H]1OCC[C@@H](C[N+](C)(C)C)O1 | 6.41

Each compound was assayed against Muscarinic acetylcholine receptor M3 (Cavia porcellus) (UniProt Q8VH26) (assay: Agonist activity at muscarinic M3 receptor in guinea-pig ileum). Conditions: not given.
Type: functional, tissue-based
In short: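 Isolated tissues in an organ bath were washed for 30 min, then a cumulative dose–response curve to the compound was built. Contractions were recorded isometrically by force transducer and expressed as % of the maximal control-curve response. Parallel untreated tissues checked sensitivity drift. Values are means ± SEM of four to six independent experiments.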

Chain of Muscarinic acetylcholine receptor M3 (Cavia porcellus) (Q8VH26 1-587): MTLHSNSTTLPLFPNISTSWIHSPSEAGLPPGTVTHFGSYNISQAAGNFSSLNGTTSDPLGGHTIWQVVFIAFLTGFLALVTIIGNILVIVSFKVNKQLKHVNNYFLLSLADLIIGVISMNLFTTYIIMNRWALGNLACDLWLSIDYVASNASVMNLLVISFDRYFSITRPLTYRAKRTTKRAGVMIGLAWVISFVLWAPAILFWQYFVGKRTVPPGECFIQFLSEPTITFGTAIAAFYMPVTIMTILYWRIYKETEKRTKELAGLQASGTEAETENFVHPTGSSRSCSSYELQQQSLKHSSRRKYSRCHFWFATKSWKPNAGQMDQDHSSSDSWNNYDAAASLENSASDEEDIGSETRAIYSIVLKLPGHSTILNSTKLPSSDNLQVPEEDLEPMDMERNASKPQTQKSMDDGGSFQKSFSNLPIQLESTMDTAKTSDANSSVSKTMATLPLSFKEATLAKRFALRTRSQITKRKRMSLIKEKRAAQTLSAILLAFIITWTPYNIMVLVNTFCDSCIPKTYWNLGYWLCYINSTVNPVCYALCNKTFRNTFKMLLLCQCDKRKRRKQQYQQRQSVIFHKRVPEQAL

Compound | pD2
C[C@H]1OC[C@@H](C[N+](C)(C)C)O1 (relative stereo) | 7.69
CC1COCC(C[N+](C)(C)C)O1 (racemic; form 1) [listing 1 of 2 here] | 7.34
C[C@H]1O[C@@H](C[N+](C)(C)C)CS1 | 5.82
C[C@@H]1COC[C@H](C[N+](C)(C)C)O1 | 6.53
C[C@H]1COC[C@@H](C[N+](C)(C)C)O1 | 7.65
C[C@H]1COC[C@H](C[N+](C)(C)C)O1 | 6.02
C[C@H]1CSC[C@@H](C[N+](C)(C)C)O1 (relative stereo) | 6.46
C[C@@H]1O[C@H](C[N+](C)(C)C)CS1 | 8.06
C[C@H]1OCC[C@@H](C[N+](C)(C)C)O1 | 5.73
CC1OC(C[N+](C)(C)C)CS1 (racemic) | 7.75
C[C@H]1OC[C@H](C[N+](C)(C)C)O1 (relative stereo) | 7.47
C[C@H]1CSC[C@H](C[N+](C)(C)C)O1 (relative stereo) | 5.21

What follows are compounds tested against T4, Muscarinic acetylcholine receptor M2 (Homo sapiens) (UniProt P08172) (assay: Antagonist activity at muscarinic M2 receptor in guinea-pig stimulated left atria at 10 uM). Conditions: Cavia porcellus, target entry is the homologue from another species.
T4 sequence (whole entry): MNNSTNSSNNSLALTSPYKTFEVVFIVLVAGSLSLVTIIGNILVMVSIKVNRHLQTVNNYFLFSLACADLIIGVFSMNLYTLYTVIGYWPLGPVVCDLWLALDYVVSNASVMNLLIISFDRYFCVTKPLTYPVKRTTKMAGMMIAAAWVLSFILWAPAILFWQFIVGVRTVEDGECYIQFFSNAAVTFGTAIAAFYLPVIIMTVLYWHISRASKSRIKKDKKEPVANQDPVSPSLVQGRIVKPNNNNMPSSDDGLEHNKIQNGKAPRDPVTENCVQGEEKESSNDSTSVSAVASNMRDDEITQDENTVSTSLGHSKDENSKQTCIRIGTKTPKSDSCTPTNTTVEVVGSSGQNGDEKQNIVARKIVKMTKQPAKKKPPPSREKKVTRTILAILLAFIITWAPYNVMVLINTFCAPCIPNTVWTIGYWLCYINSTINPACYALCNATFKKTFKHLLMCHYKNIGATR
Type: functional

Compound | pKb
C[C@H]1CSC[C@H](C[N+](C)(C)C)O1 (relative stereo) | < 5

What follows are compounds tested on Muscarinic acetylcholine receptor M4 (Cavia porcellus) (assay: Intrinsic activity at muscarinic M4 receptor in guinea-pig lung strips assessed as ratio of agonist activity to activity of McN-A-343). Conditions: not given.

Compound | Intrinsic activity
C[C@H]1OCC[C@@H](C[N+](C)(C)C)O1 | 1

The compounds below were run against Muscarinic acetylcholine receptor M3 (Cavia porcellus) (UniProt Q8VH26) (assay: Intrinsic activity at muscarinic M3 receptor in guinea-pig ileum assessed as ratio of agonist activity to activity of […]). Conditions: not given.
Type: functional, tissue-based

Compound | Intrinsic activity
C[C@H]1CSC[C@@H](C[N+](C)(C)C)O1 (relative stereo) | 1
C[C@H]1OCC[C@@H](C[N+](C)(C)C)O1 | 1
C[C@H]1CSC[C@H](C[N+](C)(C)C)O1 (relative stereo) | 1
